In brackets after ≈: the same amount, converted by molar mass.
How the values were obtained:
[1] = system: Rotylenchulus reniformis; experiment: Nematicidal activity against fourth-stage juvenile of Rotylenchulus reniformis (reniform nematode) assessed as juvenile immobility after 72 hr by stereoscopic binocular microscopic analysis; format: functional, organism-based
Outline: (§1)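 Juveniles came from a single-egg-mass culture maintained on cowpea in sterilized soil-sand. Exposed in Petri dishes, 3 per treatment, with water plus ethanol as control. Immobility scored by stereomicroscope at 72 h. Revival test: 48 h in distilled water, and revived juveniles were subtracted. Mortality was Abbott-corrected, with LC50 in ppm.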

[2] = system: Caenorhabditis elegans; experiment: Nematicidal activity against Caenorhabditis elegans assessed as mortality at 200 ppm after 24 hr; format: functional
Outline: (§2)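 C. elegans grown on NG agar carrying E. coli. 15-20 worms in 48 µL saline per well, 3 wells per treatment, plus 2 µL 50% DMSO with or without test material (200 ppm). Plates covered and kept in a humid chamber. Dead nematodes counted microscopically at 2, 4, 6 and 24 h.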

[3] = system: Athelia rolfsii; experiment: Fungicidal activity against Athelia rolfsii assessed as mycelial growth inhibition; format: functional; conditions: Agroathelia rolfsii; read-out: ED50 (the source's name)
Outline: (§3)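 Poisoned food technique on potato-dextrose-agar. Fungi kept on PDA slants at 25 °C and subcultured before testing. A stock in acetone (65 mg/4 mL) was diluted into PDA to about 500, 250, 100, 25 and 5 mg/L; acetone was the control. A 5-mm fungal disk was placed centrally, 2 dishes per treatment, 26 (±2) °C until control growth was nearly complete (2-3 days). Colony diameter was measured in three directions, and % and corrected inhibition were calculated.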

[4] = system: Rhizoctonia solani; experiment: Fungicidal activity against Rhizoctonia solani assessed as mycelial growth inhibition; format: functional; conditions: read-out: ED50 (the source's name); outline: as §3
[5] = system: Caenorhabditis elegans; experiment: Nematicidal activity against Caenorhabditis elegans assessed as mortality applied as 20% powdery concentrate after 24 hr; format: functional; outline: as §2
[6] = system: Rotylenchulus reniformis; experiment: Nematicidal activity against fourth-stage juvenile of Rotylenchulus reniformis (reniform nematode) assessed as juvenile immobility applied as 20% powdery concentrate after 72 hr by stereoscopic binocular microscopic analysis; format: functional, organism-based; outline: as §1
[7] = system: Rhizoctonia solani; experiment: Fungicidal activity against Rhizoctonia solani assessed as mycelial growth inhibition applied as 60% powdery concentrate; format: functional; conditions: read-out: ED50 (the source's name); outline: as §3
[8] = system: Rotylenchulus reniformis; experiment: Nematicidal activity against fourth-stage juvenile of Rotylenchulus reniformis (reniform nematode) assessed as juvenile immobility applied as 90% powdery concentrate after 72 hr by stereoscopic binocular microscopic analysis; format: functional, organism-based; outline: as §1
[9] = system: Athelia rolfsii; experiment: Fungicidal activity against Athelia rolfsii assessed as mycelial growth inhibition applied as 20% powdery concentrate; format: functional; conditions: Agroathelia rolfsii; read-out: ED50 (the source's name); outline: as §3
[10] = system: Rotylenchulus reniformis; experiment: Nematicidal activity against fourth-stage juvenile of Rotylenchulus reniformis (reniform nematode) assessed as juvenile immobility applied as 60% powdery concentrate after 72 hr by stereoscopic binocular microscopic analysis; format: functional, organism-based; outline: as §1
[11] = system: Rhizoctonia solani; experiment: Fungicidal activity against Rhizoctonia solani assessed as mycelial growth inhibition applied as 90% powdery concentrate; format: functional; conditions: read-out: ED50 (the source's name); outline: as §3
[12] = system: Rhizoctonia solani; experiment: Fungicidal activity against Rhizoctonia solani assessed as mycelial growth inhibition applied as 20% powdery concentrate; format: functional; conditions: read-out: ED50 (the source's name); outline: as §3
[13] = system: Athelia rolfsii; experiment: Fungicidal activity against Athelia rolfsii assessed as mycelial growth inhibition applied as 60% powdery concentrate; format: functional; conditions: Agroathelia rolfsii; read-out: ED50 (the source's name); outline: as §3

## C/C=C(\C)C(=O)O[C@@H]1C[C@H](O)[C@]23CO[C@H](C(=O)OC)[C@H]2[C@](C)([C@]24O[C@@]2(C)[C@H]2C[C@@H]4O[C@@H]4OC=C[C@@]42O)[C@H](O)[C@@H]2OC[C@@]1(C(=O)OC)[C@H]23 [AZADIRACHTIN B]
[1]
  EC50: 96.6 ppm
[2]
  mortality at 200 ppm: 64%
[3]
  EC50: 76.2 µg/mL (≈ 115 µM)
[4]
  EC50: 85.9 µg/mL (≈ 130 µM)

## C/C=C(\C)C(=O)O[C@H]1C[C@@H](OC(C)=O)[C@@]2(C(=O)OC)CO[C@H]3[C@@H](O)[C@@](C)([C@]45O[C@@]4(C)[C@@H]4C[C@H]5O[C@@H]5OC=C[C@@]54O)[C@H]4[C@]1(CO[C@]4(O)C(=O)OC)[C@@H]32 [AZADIRACHTIN A]
[5]
  mortality: 50%
[6]
  EC50: 193.9 ppm
[7]
  EC50: 132 µg/mL (≈ 183 µM)
[8]
  EC50: 119.1 ppm
[9]
  EC50: 140 µg/mL (≈ 195 µM)
[10]
  EC50: 151.9 ppm
[11]
  EC50: 105 µg/mL (≈ 145 µM)
[2]
  mortality at 200 ppm: 56%
[3]
  EC50: 93.6 µg/mL (≈ 130 µM)
[12]
  EC50: 165 µg/mL (≈ 229 µM)
[13]
  EC50: 122 µg/mL (≈ 169 µM)

## C/C=C(\C)C(=O)O[C@H]1C[C@@H](OC(C)=O)[C@@]2(C(=O)OC)CO[C@H]3[C@@H](O)[C@@](C)([C@]45O[C@@]4(C)[C@H]4C[C@@H]5O[C@@H]5OC=C[C@@]54O)[C@@H]4[C@H](O)OC[C@@]14[C@@H]32 [AZADIRACHTIN H]
[1]
  EC50: 141.2 ppm
[2]
  mortality at 200 ppm: 65%
[3]
  EC50: 43.9 µg/mL (≈ 66.2 µM)
[4]
  EC50: 63.7 µg/mL (≈ 96.1 µM)
